Results as given in ChEMBL document CHEMBL5356984 (RSC Med Chem, 2023).
The source made the active and inactive calls. The calls are words filed in the database; no cut-off is given here.

What was measured:
[1] = tested on: HEK-293T; assay: Cytotoxicity against HEK293T cells assessed as cell growth inhibition measured after 48 hrs by MTT assay; assay type: functional, cell-based; details: Homo sapiens
In short: (§1)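 MTT cell viability read-out; IC50 obtained by non-linear regression of concentration–response data; values are mean ± SD of three independent experiments.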

[2] = tested on: SK-BR-3; assay: Induction of apoptosis in human SK-BR-3 cells assessed as increase in cleaved pro-caspase-8 level at 10 to 20 uM incubated for 48 hrs by Western blot analysis; assay type: functional, cell-based; details: dose 10-20 µM
In short: (§2)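 Cells exposed 48 h (DMSO vehicle control); trypsinized, lysed in RIPA with phosphatase/protease inhibitors; 20 μg protein on SDS-PAGE, blotted, blocked 5% milk 1 h; primary antibodies 1:1000 overnight at 4 °C, GAPDH 1:10000 as loading control; HRP secondary 1:1000–1:5000; ECL detection.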

[3] = tested on: SK-BR-3; assay: Induction of apoptosis in human SK-BR-3 cells assessed as increase in cleaved pro-caspase-3 level at 10 to 20 uM incubated for 48 hrs by Western blot analysis; assay type: functional, cell-based; details: dose 10-20 µM; in short: as §2
[4] = tested on: MCF7; assay: Induction of apoptosis in human MCF7 cells assessed as increase in cleaved pro-caspase-8 level at 10 to 20 uM incubated for 48 hrs by Western blot analysis; assay type: functional, cell-based; details: dose 10-20 µM; in short: as §2
[5] = tested on: SK-BR-3; assay: Induction of apoptosis in human SK-BR-3 cells assessed as necrotic cells at 20 uM incubated for 36 hrs by Annexin V/PI staining based flow cytometry (reference value: 1.89 %); assay type: functional
[6] = tested on: SK-BR-3; assay: Induction of apoptosis in human SK-BR-3 cells assessed as late apoptotic cells at 20 uM incubated for 36 hrs by Annexin V/PI staining based flow cytometry (reference value: 4.95 %); assay type: functional
[7] = tested on: SK-BR-3; assay: Induction of apoptosis in human SK-BR-3 cells assessed as viable cells at 10 uM incubated for 36 hrs by Annexin V/PI staining based flow cytometry (reference value: 90.4 %); assay type: functional; details: read-out: Activity
[8] = tested on: SK-BR-3; assay: Induction of apoptosis in human SK-BR-3 cells assessed as viable cells at 5 uM incubated for 36 hrs by Annexin V/PI staining based flow cytometry (reference value: 90.4 %); assay type: functional; details: read-out: Activity
[9] = tested on: MCF7; assay: Induction of apoptosis in human MCF7 cells assessed as necrotic cells at 10 uM incubated for 36 hrs by Annexin V/PI staining based flow cytometry (reference value: 2.30 %); assay type: functional
[10] = tested on: MCF7; assay: Induction of apoptosis in human MCF7 cells assessed as early apoptotic cells at 10 uM incubated for 36 hrs by Annexin V/PI staining based flow cytometry (reference value: 1.13 %); assay type: functional
[11] = tested on: MCF7; assay: Induction of apoptosis in human MCF7 cells assessed as viable cells at 5 uM incubated for 36 hrs by Annexin V/PI staining based flow cytometry (reference value: 90.5 %); assay type: functional; details: read-out: Activity
[12] = tested on: MCF7; assay: Antiproliferative activity against human MCF7 cells assessed as inhibition of cell viability at 20 uM measured after 48 hrs by MTT assay relative to control; assay type: functional
[13] = tested on: MCF7; assay: Antiproliferative activity against human MCF7 cells assessed as inhibition of cell viability measured after 48 hrs by MTT assay; assay type: functional, cell-based; details: MCF7, 48 h; in short: as §1
[14] = tested on: HCC1806; assay: Antiproliferative activity against human HCC1806 cells assessed as inhibition of cell viability measured after 48 hrs by MTT assay; assay type: functional, cell-based; details: HCC1806, 48 h; in short: as §1
[15] = tested on: MDA-MB-468; assay: Antiproliferative activity against human MDA-MB-468 cells assessed as inhibition of cell viability measured after 48 hrs by MTT assay; assay type: functional, cell-based; details: MDA-MB-468, 48 h; in short: as §1
[16] = tested on: SK-BR-3; assay: Antiproliferative activity against human SK-BR-3 cells assessed as inhibition of cell viability measured after 48 hrs by MTT assay; assay type: functional, cell-based; details: SK-BR-3, 48 h; in short: as §1
[17] = tested on: BT-474; assay: Antiproliferative activity against human BT-474 cells assessed as inhibition of cell viability measured after 48 hrs by MTT assay; assay type: functional, cell-based; details: BT-474, 48 h; in short: as §1
[18] = biological target: T1, Heat shock protein HSP90 (Homo sapiens, UniProt P07900+P08238); assay: Inhibition of HSP90 in human MCF7 cells assessed as decrease in HER2 level at 5 to 20 uM incubated for 48 hrs by Western blot analysis; assay type: cell-based; details: dose 5-20 µM
In short: (§3)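 MCF-7 or SKBr3 cells were exposed for 48 h, then trypsinised, PBS-washed and lysed in RIPA buffer with phosphatase and protease inhibitors. Cleared lysate (14 000 rpm, 4 °C, 15 min) was BCA-quantified, and 20 µg protein was run on SDS-PAGE and blotted. Blots were blocked in 5% milk, incubated with primary antibodies (1:1000) overnight at 4 °C, then HRP secondary, and developed by ECL. GAPDH (1:10000) was the loading control.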

[19] = biological target: T1, Heat shock protein HSP90; assay: Inhibition of HSP90 in human MCF7 cells assessed as decrease in phosphorylated AKT level at 5 to 20 uM incubated for 48 hrs by Western blot analysis; assay type: cell-based; details: dose 5-20 µM; in short: as §3
[20] = biological target: T1, Heat shock protein HSP90; assay: Inhibition of HSP90 in human MCF7 cells assessed as decrease in CDK4 level at 5 to 20 uM incubated for 48 hrs by Western blot analysis; assay type: cell-based; details: dose 5-20 µM; in short: as §3
[21] = biological target: T1, Heat shock protein HSP90; assay: Inhibition of HSP90 in human SK-BR-3 cells assessed as decrease in HER2 level at 5 to 20 uM incubated for 48 hrs by Western blot analysis; assay type: cell-based; details: dose 5-20 µM; in short: as §3
[22] = biological target: T1, Heat shock protein HSP90; assay: Inhibition of HSP90 in human SK-BR-3 cells assessed as decrease in phosphorylated AKT level at 5 to 20 uM incubated for 48 hrs by Western blot analysis; assay type: cell-based; details: dose 5-20 µM; in short: as §3
[23] = biological target: T1, Heat shock protein HSP90; assay: Inhibition of HSP90 in human SK-BR-3 cells assessed as decrease in AKT level at 5 to 20 uM incubated for 48 hrs by Western blot analysis; assay type: cell-based; details: dose 5-20 µM; in short: as §3
[24] = biological target: T1, Heat shock protein HSP90; assay: Inhibition of HSP90 (unknown origin) at C-terminal by AlphaScreen assay; assay type: protein assay
In short: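 Modified AlphaScreen system measuring disruption of Cyp40 binding to recombinant HSP90 C-terminal domain; IC50 from two independent experiments.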

[25] = tested on: SK-BR-3; assay: Effect on HSP70 level in human SK-BR-3 cells at 5 to 20 uM incubated for 48 hrs by Western blot analysis; assay type: functional, cell-based; details: dose 5-20 µM; in short: as §2
[26] = tested on: MCF7; assay: Effect on HSP70 level in human MCF7 cells at 10 uM incubated for 36 hrs by DAPI staining based immunofluorescence analysis; assay type: functional, cell-based
In short: (§4)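 Cells treated 36 h with DMSO vehicle control, then fixed with 4% paraformaldehyde 15 min, permeabilized with 0.2% Triton X-100 5 min, blocked with 3% BSA 15 min; primary antibody then fluorescent secondary antibody, each 1 h at room temperature; HSP70 green, HSF-1 red, nuclei DAPI; imaged by fluorescence microscopy.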

[27] = tested on: MCF7; assay: Effect on HSF-1 level in human MCF7 cells assessed as nuclear accumulation at 10 uM incubated for 36 hrs by DAPI staining based immunofluorescence analysis; assay type: functional, cell-based; in short: as §4
[28] = tested on: SK-BR-3; assay: Effect on HSF-1 level in human SK-BR-3 cells assessed as nuclear accumulation at 10 uM incubated for 36 hrs by DAPI staining based immunofluorescence analysis; assay type: functional, cell-based; in short: as §4
[29] = Selectivity index, ratio of IC50 for HEK293T cells to IC50 for human MCF7 cells; assay type: toxicity; details: HEK293T cells versus MCF7 cells, read-out: Ratio IC50
In short: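 Viability of 293T and MCF-7 cells was measured by MTT assay, and IC50 was fitted by non-linear regression. The selectivity index is the 293T IC50 divided by the MCF-7 IC50.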

- IC50 [13]: 7.85 µM
- IC50 [14]: 10.1 µM
- IC50 [15]: 8.16 µM
- IC50 [16]: 12.1 µM
- IC50 [17]: 9.06 µM
- inhibition [18]: Active
- inhibition [19]: Active
- inhibition [20]: Active
- inhibition [21]: Active
- inhibition [22]: Active
- inhibition [23]: Active
- IC50 [24]: 53.94 µM
Structure (SMILES): CN1CCN(/C=C/C(=O)/C=C/c2cccc(O[Si](C)(C)C(C)(C)C)c2)CC1
- IC50 [1]: 32.6 µM
- Activity [2]: Active
- Activity [3]: Active
- Activity [4]: Active
- Activity [5]: 3.13%
- Activity [6]: 30.7%
- viability at 10 µM [7]: 86.9%
- viability at 5 µM [8]: 89.6%
- Activity [9]: 10.1%
- Activity [10]: 2.6%
- viability at 5 µM [11]: 80%
- inhibition at 20 µM [12]: > 50%
- Activity [25]: inactive
- Activity [26]: inactive
- Activity [27]: inactive
- Activity [28]: inactive
- selectivity ratio [29]: ~4.2
